Experimental data as given in ChEMBL document CHEMBL1268957, “Indapamide-like benzenesulfonamides as inhibitors of carbonic anhydrases I, II, VII, and XIII” (Bioorg Med Chem, 2010).

Experiments:
Carbonic anhydrase 1 [1] = target: T1, Carbonic anhydrase 1 (Homo sapiens, UniProt P00915); assay: Binding affinity to human recombinant carbonic anhydrase 1 by thermal shift assay
Carbonic anhydrase 7 [2] = target: T2, Carbonic anhydrase 7 (Homo sapiens, UniProt P43166); assay: Binding affinity to human recombinant carbonic anhydrase 7 by isothermal titration calorimetry assay
T2 sequence (P43166 whole entry): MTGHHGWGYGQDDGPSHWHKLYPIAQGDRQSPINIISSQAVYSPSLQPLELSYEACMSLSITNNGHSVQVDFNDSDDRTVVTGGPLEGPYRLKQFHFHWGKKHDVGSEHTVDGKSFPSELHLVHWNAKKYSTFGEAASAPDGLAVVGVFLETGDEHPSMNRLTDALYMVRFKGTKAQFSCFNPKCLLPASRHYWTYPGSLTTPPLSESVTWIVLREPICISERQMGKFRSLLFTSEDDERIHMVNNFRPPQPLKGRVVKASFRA

Carbonic anhydrase 13 [3] = target: T3, Carbonic anhydrase 13 (Homo sapiens, UniProt Q8N1Q1); assay: Binding affinity to human recombinant carbonic anhydrase 13 by isothermal titration calorimetry assay
T3 sequence (Q8N1Q1 whole entry): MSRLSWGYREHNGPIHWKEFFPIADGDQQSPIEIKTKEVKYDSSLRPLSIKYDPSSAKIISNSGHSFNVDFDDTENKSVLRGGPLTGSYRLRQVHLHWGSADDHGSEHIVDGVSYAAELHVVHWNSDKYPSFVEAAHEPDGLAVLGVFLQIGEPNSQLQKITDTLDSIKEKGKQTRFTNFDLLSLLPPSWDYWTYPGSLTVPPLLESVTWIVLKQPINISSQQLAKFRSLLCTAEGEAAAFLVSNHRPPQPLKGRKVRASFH

Carbonic anhydrase 1 [4] = target: T1, Carbonic anhydrase 1; assay: Binding affinity to human recombinant carbonic anhydrase 1 by isothermal titration calorimetry assay
Summary of the method: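 Isothermal titration calorimetry of ligand binding to recombinant hCA at 37 °C in phosphate buffer with 50 mM NaCl, pH 7.0, final DMSO 0.5–2%. Heats of injection integrated against molar ratio to give the dissociation constant.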

Carbonic anhydrase 2 [5] = target: T4, Carbonic anhydrase 2 (Homo sapiens, UniProt P00918); assay: Binding affinity to human recombinant carbonic anhydrase 2 by thermal shift assay
Carbonic anhydrase 13 [6] = target: T3, Carbonic anhydrase 13; assay: Binding affinity to human recombinant carbonic anhydrase 13 by thermal shift assay
Carbonic anhydrase 7 [7] = target: T2, Carbonic anhydrase 7; assay: Binding affinity to human recombinant carbonic anhydrase 7 by thermal shift assay
Carbonic anhydrase 2 [8] = target: T4, Carbonic anhydrase 2; assay: Binding affinity to human recombinant carbonic anhydrase 2 by isothermal titration calorimetry assay

T1 sequence (P00915 whole entry): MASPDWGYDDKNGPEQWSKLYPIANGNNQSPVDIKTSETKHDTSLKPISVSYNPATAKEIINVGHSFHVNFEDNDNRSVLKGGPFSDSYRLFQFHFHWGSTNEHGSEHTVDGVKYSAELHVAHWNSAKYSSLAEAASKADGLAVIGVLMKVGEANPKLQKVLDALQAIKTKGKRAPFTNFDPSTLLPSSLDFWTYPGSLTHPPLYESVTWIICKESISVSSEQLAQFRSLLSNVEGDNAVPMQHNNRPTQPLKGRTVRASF

Compound | Kd (Carbonic anhydrase 1 [1]) [nM] | Kd (Carbonic anhydrase 7 [2]) [nM] | Kd (Carbonic anhydrase 13 [3]) [nM] | Kd (Carbonic anhydrase 1 [4]) [nM] | Kd (Carbonic anhydrase 2 [5]) [nM] | Kd (Carbonic anhydrase 13 [6]) [nM] | Kd (Carbonic anhydrase 7 [7]) [nM] | Kd (Carbonic anhydrase 2 [8]) [nM]
CC(C)Cc1nc2ccccc2n1CC(=O)c1ccc(Cl)c(S(N)(=O)=O)c1 | – | – | – | – | 400 | – | – | –
NS(=O)(=O)c1cc(C(=O)Cn2c(CN3CCOCC3)nc3ccccc32)ccc1Cl | 40000 | – | – | – | 4200 | 12500 | 10000 | –
NS(=O)(=O)c1cc(C(=O)Cn2cnc3ccccc32)ccc1Cl | – | – | – | – | – | 700 | – | –
NS(=O)(=O)c1cc(C(=O)Cn2c(CO)nc3ccccc32)ccc1Cl | – | – | – | – | – | 300 | – | –

The remaining lines, values ahead:

Kd (Carbonic anhydrase 1 [1]) [nM] | Kd (Carbonic anhydrase 7 [2]) [nM] | Kd (Carbonic anhydrase 13 [3]) [nM] | Kd (Carbonic anhydrase 1 [4]) [nM] | Kd (Carbonic anhydrase 2 [5]) [nM] | Kd (Carbonic anhydrase 13 [6]) [nM] | Kd (Carbonic anhydrase 7 [7]) [nM] | Kd (Carbonic anhydrase 2 [8]) [nM] | Compound
3100 | 1100 | 300 | 2200 | 20 | 100 | 100 | – | NS(=O)(=O)c1cc(C(=O)CSc2nc3cc4c(cc3[nH]2)OCCO4)ccc1Cl
1000 | 100 | 100 | 1300 | 100 | 200 | 30 | 100 | NS(=O)(=O)c1cc(C(=O)CSc2nc3ccccc3[nH]2)ccc1Cl
1300 | – | 200 | 1400 | – | 100 | 100 | – | NS(=O)(=O)c1cc(C(=O)CSc2nc3ccc(Br)cc3[nH]2)ccc1Cl
1300 | – | – | – | – | 100 | 100 | – | NS(=O)(=O)c1cc(C(=O)CSc2nc3c(cnc4ccccc43)[nH]2)ccc1Cl
